Measurements pooled from the literature.
Each line is one published result; the experiments were not run side by side.
Target: Dual specificity mitogen-activated protein kinase kinase 7 (MAP2K7, Homo sapiens, UniProt O14733)
Sequence (O14733 1-419, as in one of the studies): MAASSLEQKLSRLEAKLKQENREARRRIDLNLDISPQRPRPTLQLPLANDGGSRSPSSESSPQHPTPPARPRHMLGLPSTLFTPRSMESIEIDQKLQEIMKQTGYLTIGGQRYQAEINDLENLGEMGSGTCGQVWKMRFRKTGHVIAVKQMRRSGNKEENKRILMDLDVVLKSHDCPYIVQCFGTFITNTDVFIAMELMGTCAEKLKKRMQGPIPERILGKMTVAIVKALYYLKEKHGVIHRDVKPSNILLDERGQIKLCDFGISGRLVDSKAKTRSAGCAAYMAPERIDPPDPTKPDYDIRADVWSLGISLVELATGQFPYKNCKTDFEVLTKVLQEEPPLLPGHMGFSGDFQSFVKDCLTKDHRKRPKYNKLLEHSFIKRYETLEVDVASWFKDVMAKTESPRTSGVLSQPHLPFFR

Cc1c(NC(=O)c2cc(C(N)=O)nc3cc(F)ccc23)c(C(F)(F)F)nn1Cc1ccc(C#N)cc1 — remaining binding (cell-free assay; competition with immobilised ligand; 1 µM): 79%
O=C(c1ccc(Nc2ncc(Cl)c(-c3ccc(Cl)s3)n2)cc1)N1CCC(N2CCCC2)CC1 — remaining binding (binding; competition with immobilised ligand; 1 µM): 82%
CN(c1nccc(-c2cnn3ncccc23)n1)C1CC1 — remaining binding (binding; 1 µM): 100%
CN(C)C(=O)Cn1cc(-c2nc([C@@](C)(c3ccc(-c4cnc(N)nc4)cc3)C3CC3)no2)cn1 — remaining binding (cell-free assay; competition with immobilised ligand; 1 µM): 94%
CNC(=O)[C@@H]1CC[C@@H](n2c(-c3ccc4cnccc4c3)nc3ccc(C(=O)NCc4cccc(C(N)=O)c4)cc32)C1 — remaining binding (binding; competition with immobilised ligand; 1 µM): 100%
CN(C)c1ncnc(-c2ccc3nc(Nc4cc(CN5CCN(C(=O)CC(F)(F)F)CC5)ccn4)[nH]c3c2)c1Cl — remaining binding (cell-free assay; competition with immobilised ligand; 1 µM): 100%
O=C(c1ccc(Nc2ncc(Cl)c(-c3cc4ccccc4s3)n2)cc1)N1CCC(N2CCCC2)CC1 — remaining binding (binding; competition with immobilised ligand; 1 µM): 96%
CN(c1ccnc(CNc2nc(Nc3ccc4c(c3)CC(=O)N4)ncc2C(F)(F)F)n1)S(C)(=O)=O — remaining binding (cell-free assay; competition with immobilised ligand; 1 µM): 73%
FC(F)(F)Oc1cccc(-c2cnc3ccc(-c4ccncc4)nn23)c1 — remaining binding (cell-free assay; competition with immobilised ligand; 5 µM): 96%
CN(C)c1nccc(-c2cnn3ncccc23)n1 — remaining binding (binding; 1 µM): 100%
c1cncc(-c2cccc(Nc3nccc(NC4CCCCC4)n3)c2)c1 — remaining binding (binding; competition with immobilised ligand; 10 µM): 100%
c1cnn2ncc(-c3ccnc(N4CCC45COC5)n3)c2c1 — remaining binding (binding; 1 µM): 72%
O=S(=O)(NC1CCC(c2cc(F)ccc2F)(S(=O)(=O)c2ccc(Cl)cc2)CC1)C(F)(F)F (centres unmarked) — remaining binding (cell-free assay; competition with immobilised ligand; 1 µM): 100%
O=C(NCCCN1CCOCC1)c1ccc(Nc2ncc(Cl)c(-c3ccc(Cl)s3)n2)cc1 — remaining binding (binding; competition with immobilised ligand; 1 µM): 87%
Cc1cnn2ncc(-c3ccnc(N(C)C)n3)c2c1 — remaining binding (binding; 1 µM): 71%
COc1cnc(Nc2cccc(S(N)(=O)=O)c2)nc1N1CCN(c2ccccc2)CC1 — remaining binding (binding; competition with immobilised ligand; 1 µM): 97%
C[C@H]1CCN(c2nccc(-c3cnn4ncccc34)n2)C1 — remaining binding (binding; 1 µM): 83%
O=C(NCC1CCOCC1)c1n[nH]cc1NC(=O)c1c(F)cccc1F — remaining binding (binding; competition with immobilised ligand; 1 µM): 84%
N[C@H]1CCN(c2nccc(-c3cnn4ncccc34)n2)C1 — remaining binding (binding; 1 µM): 93%
COc1cccc(CNC(=O)c2nc3scc(COCc4ccc(C(=O)O)cc4)c3c(=O)[nH]2)c1 — remaining binding (cell-free assay; competition with immobilised ligand; 1 µM): 81.2%
